Legend:
[1] = Cytotoxicity against feline CRFK cells by MTS assay; format: cell-based, Felis catus; details: cat
[2] = target: Human immunodeficiency virus type 1 reverse transcriptase (Human immunodeficiency virus 1, UniProt Q72547, L100I); assay: Inhibition of HIV1 reverse transcriptase p66/p51 L100I mutant; details: read-out: IC50
Method in brief: (§1)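 Substrate was 0.5 µg poly(rA)/oligo(dT) 10:1 (0.3 µM 3′-OH ends) with 10 µM [³H]dTTP, at 37 °C. Acid-precipitable radioactivity was counted on GF/C filters after TCA washes.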

[3] = system: CCRF-CEM; assay: Antiproliferative activity against human CEM cells after 3 days; format: cell-based; details: 72 h
Method in brief: (§2)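 Cells seeded at 5 × 10⁴ to 7.5 × 10⁴ cells/200 µL with or without serial compound dilutions; incubated at 37 °C for 2 days (L1210) or 3 days (Molt4/C8, CEM). Cell numbers counted with a Coulter counter. CC₅₀ = concentration reducing proliferation by 50% versus untreated controls, read from plots of cell number (% of control) against concentration. Means of at least two independent experiments.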

[4] = system: Influenza A virus; assay: Antiviral activity against influenza H1N1 virus in MDCK cells assessed as reduction of virus-induced cytopathicity by MTS method; format: functional, organism-based
[5] = system: Felid alphaherpesvirus 1; assay: Antiviral activity against Feline herpesvirus in feline […] cells assessed as inhibition of virus-induced cytopathicity; format: functional, organism-based
[6] = system: Human alphaherpesvirus 1; assay: Antiviral activity against HSV1 KOS in human HEL cells assessed as protection against virus-induced cytopathicity; format: functional, organism-based; details: Human alphaherpesvirus 1, KOS
[7] = target: Human immunodeficiency virus type 1 reverse transcriptase (Human immunodeficiency virus 1, UniProt Q72547, K103N); assay: Inhibition of HIV1 reverse transcriptase p66/p51 K103N mutant; details: read-out: IC50; method in brief: as §1
[8] = system: Influenza B virus; assay: Antiviral activity against influenza B virus in MDCK cells assessed as reduction of virus-induced cytopathicity by visual cytopathic effect scoring method; format: functional, organism-based
[9] = Cytotoxicity against MDCK cells assessed as drug level causing microscopically detectable alteration of normal cell morphology; format: cell-based, Canis lupus familiaris; details: dog
[10] = system: Influenza A virus H3N2; assay: Antiviral activity against influenza H3N2 virus in MDCK cells assessed as reduction of virus-induced cytopathicity by MTS method; format: functional, organism-based
[11] = system: Mammalian orthoreovirus 1; assay: Antiviral activity against Reovirus 1 in african green monkey Vero cells assessed as protection against virus-induced cytopathicity; format: functional, organism-based; details: Mammalian orthoreovirus 1, Vero
Method in brief: (§3)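 Confluent cell monolayers inoculated with 100 CCID₅₀ virus. After 1-2 h adsorption, residual virus removed and cultures incubated with varying compound concentrations. Cytopathicity scored once it reached completion in untreated infected controls. EC₅₀ = dose reducing virus-induced cytopathogenicity by 50%.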

[12] = system: Coxsackievirus B4; assay: Antiviral activity against Coxsackievirus B4 in african green monkey Vero cells assessed as protection against virus-induced cytopathicity; format: functional, organism-based; details: Enterovirus B; method in brief: as §3
[13] = Cytotoxicity against human HeLa cells assessed as drug level causing microscopically detectable alteration of normal cell morphology after 3 days; format: cell-based
Method in brief: (§4)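 Serial compound dilutions added to confluent HeLa or Vero monolayers. MCC = minimum concentration causing microscopically detectable alteration of cell morphology after 3 days of incubation.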

[14] = system: Vesicular stomatitis virus; assay: Antiviral activity against VSV in human HeLa cells assessed as protection against virus-induced cytopathicity; format: functional, organism-based
[15] = Cytotoxicity against human HEL cells assessed as drug level causing microscopically detectable alteration of normal cell morphology after 3 days; format: cell-based
[16] = target: Human immunodeficiency virus type 1 reverse transcriptase (Human immunodeficiency virus 1, UniProt Q72547); assay: Inhibition of HIV1 reverse transcriptase p66/p51; details: read-out: IC50
[17] = system: Human respirovirus 3; assay: Antiviral activity against Parainfluenza virus type 3 in african green monkey Vero cells assessed as protection against virus-induced cytopathicity; format: functional, organism-based; details: Human respirovirus 3, Vero; method in brief: as §3
[18] = system: Vesicular stomatitis virus; assay: Antiviral activity against VSV in human HEL cells assessed as protection against virus-induced cytopathicity; format: functional, organism-based
[19] = system: Human alphaherpesvirus 2; assay: Antiviral activity against HSV2 G in human HEL cells assessed as protection against virus-induced cytopathicity; format: functional, organism-based; details: Human alphaherpesvirus 2, strain G; method in brief: as §3
[20] = system: Human alphaherpesvirus 1; assay: Antiviral activity against thymidine kinase deficient and acyclovir resistant HSV1 KOS in human HEL cells assessed as protection against virus-induced cytopathicity; format: functional, organism-based; details: Human alphaherpesvirus 1, KOS
[21] = system: Human immunodeficiency virus 1; assay: Antiviral activity against HIV1 3B in human CEM cells assessed as protection against virus-induced cytopathicity after 4 days; format: functional, organism-based; details: Human immunodeficiency virus 1, 3B, CCRF-CEM, 96 h
Method in brief: (§5)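 CEM cells (~3 × 10⁵ cells/mL) infected with ~100 CCID₅₀ per mL of HIV-1 (IIIB) or HIV-2 (ROD), then seeded into wells containing compound dilutions. After 4 days at 37 °C, syncytium (giant cell) formation was examined microscopically. EC₅₀ = concentration protecting CEM cells from HIV cytopathicity by 50%.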

[22] = target: Human immunodeficiency virus type 1 reverse transcriptase (Human immunodeficiency virus 1, UniProt Q72547, Y181I); assay: Inhibition of HIV1 reverse transcriptase p66/p51 Y181I mutant; details: read-out: IC50; method in brief: as §1
[23] = system: Feline coronavirus; assay: Antiviral activity against Feline coronavirus in feline […] cells assessed as inhibition of virus-induced cytopathicity; format: functional, organism-based; details: Alphacoronavirus 1
[24] = Cytotoxicity against african green monkey Vero cells assessed as drug level causing microscopically detectable alteration of normal cell morphology after 3 days; format: cell-based; details: chlorocebus sabaeus; method in brief: as §4
[25] = system: Human immunodeficiency virus 2; assay: Antiviral activity against HIV2 ROD in human CEM cells assessed as protection against virus-induced cytopathicity after 4 days; format: functional, organism-based; details: Human immunodeficiency virus 2, ROD, CCRF-CEM, 96 h; method in brief: as §5
[26] = system: Vaccinia virus; assay: Antiviral activity against Vaccinia virus Lederle in human HEL cells assessed as protection against virus-induced cytopathicity; format: functional, organism-based; details: Orthopoxvirus vaccinia
[27] = system: Respiratory syncytial virus; assay: Antiviral activity against RSV Long in human HeLa cells assessed as protection against virus-induced cytopathicity; format: functional, organism-based; method in brief: as §3
[28] = system: Influenza A virus; assay: Antiviral activity against influenza H1N1 virus in MDCK cells assessed as reduction of virus-induced cytopathicity by visual cytopathic effect scoring method; format: functional, organism-based
[29] = Antiproliferative activity against human Molt4/C8 cells after 3 days; format: cell-based; details: MOLT-4, 72 h; method in brief: as §2
[30] = system: Influenza A virus H3N2; assay: Antiviral activity against influenza H3N2 virus in MDCK cells assessed as reduction of virus-induced cytopathicity by visual cytopathic effect scoring method; format: functional, organism-based
[31] = system: Sindbis virus; assay: Antiviral activity against Sindbis virus in african green monkey Vero cells assessed as protection against virus-induced cytopathicity; format: functional, organism-based; method in brief: as §3
[32] = Cytotoxicity against MDCK cells by MTS assay; format: cell-based, Canis lupus familiaris; details: dog
[33] = system: Punta Toro virus; assay: Antiviral activity against Punta Toro virus in african green monkey Vero cells assessed as protection against virus-induced cytopathicity; format: functional, organism-based; method in brief: as §3
[34] = system: L1210; assay: Antiproliferative activity against mouse L1210 cells after 2 days; format: cell-based; details: L1210, 48 h; method in brief: as §2
[35] = system: Coxsackievirus B4; assay: Antiviral activity against Coxsackievirus B4 in human HeLa cells assessed as protection against virus-induced cytopathicity; format: functional, organism-based; details: Enterovirus B; method in brief: as §3
[36] = system: Influenza B virus; assay: Antiviral activity against influenza B virus in MDCK cells assessed as reduction of virus-induced cytopathicity by MTS method; format: functional, organism-based

SMILES	EC50 ([4]; Influenza A virus, H1N1, MDCK) [µM]	EC50 [6] [µM]	IC50 [7] [µM]	EC50 [8] [µM]	MCC [9] [µM]	EC50 [10] [µM]	EC50 [12] [µM]	MCC at 72 h [13] [µM]	MCC at 72 h [15] [µM]	IC50 [16] [µM]	EC50 [17] [µM]	EC50 [18] [µM]	EC50 [19] [µM]	EC50 [20] [µM]	MCC at 72 h [24] [µM]	EC50 [26] [µM]	EC50 [27] [µM]	EC50 [28] [µM]	CC50 [32] [µM]	EC50 [36] [µM]	further results
Cc1cc(C)cc(S(=O)(=O)c2c(C(=O)NC(C)CC(N)=O)[nH]c3ccc([N+](=O)[O-])cc23)c1 (stereo not drawn)	> 4	> 4	1.09	> 4	20	> 4	> 20	100	20	0.033	> 20	> 4	> 4	> 4	100	> 4	> 20	> 4	> 100	> 4	CC50 [1]: 21.1 µM; IC50 [2]: 0.191 µM; IC50 [3]: 36 µM; EC50 [5]: > 20 µM; EC50 [11]: > 20 µM; EC50 [14]: > 20 µM; EC50 [21]: 0.0051 µM; IC50 [22]: 11.9 µM; EC50 [23]: > 20 µM; EC50 [25]: > 10 µM; IC50 [29]: 41 µM; EC50 [30]: > 4 µM; EC50 [31]: > 20 µM; EC50 [33]: > 20 µM; IC50 [34]: 37 µM; EC50 [35]: ≥ 20 µM
Cc1cc(C)cc(S(=O)(=O)c2c(C(=O)NCCC(N)=O)[nH]c3ccc(Cl)c(F)c23)c1	> 20	> 20	0.783	> 20	100	> 20	> 20	100	100	0.034	> 20	> 20	> 20	> 20	100	> 20	16	> 20	24.3	> 20	CC50 [1]: 45.3 µM; IC50 [2]: 0.13 µM; IC50 [3]: 30 µM; EC50 [5]: > 20 µM; EC50 [11]: > 20 µM; EC50 [14]: > 20 µM; EC50 [21]: 0.002 µM; IC50 [22]: 7.16 µM; EC50 [23]: > 20 µM; EC50 [25]: > 10 µM; IC50 [29]: 33 µM; EC50 [30]: > 20 µM; EC50 [31]: > 20 µM; EC50 [33]: > 20 µM; IC50 [34]: 42 µM; EC50 [35]: 9 µM
NC(=O)c1ncn([C@@H]2O[C@H](CO)[C@@H](O)[C@H]2O)n1 [RIBAVIRIN]	–	> 250	–	4	> 100	8.1	≥ 250	> 250	> 250	–	> 50	125	250	> 250	> 250	112	10	900	> 100	4.8	EC50 ([4]; mdck): 8400 µM; EC50 [31]: 250 µM; EC50 [33]: 50 µM; EC50 [35]: 50 µM
Cc1cc(C)cc(S(=O)(=O)c2c(C(=O)N[C@@H](C)C(N)=O)[nH]c3ccc(Br)cc23)c1	–	–	1.5	–	–	–	–	–	–	0.013	–	–	–	–	–	–	–	–	–	–	–
Nc1ccn(C[C@@H](CO)OCP(=O)(O)O)c(=O)n1 [CIDOFOVIR]	–	2	–	–	–	–	–	–	> 250	–	–	> 250	1	1	–	20	–	–	–	–	–
CC(N)C12CC3CC(CC(C3)C1)C2 (stereo not drawn) [RIMANTADINE]	33.2	–	–	> 100	> 100	> 100	–	–	–	–	–	–	–	–	–	–	–	45	> 100	> 100	EC50 [30]: > 100 µM
Cc1cc(C)cc(S(=O)(=O)c2c(C(=O)N[C@H](C)C(N)=O)[nH]c3ccc(Br)cc23)c1	–	–	0.324	–	–	–	–	–	–	0.016	–	–	–	–	–	–	–	–	–	–	–
Cc1cc(C)cc(S(=O)(=O)c2c(C(=O)N[C@@H](C)CC(N)=O)[nH]c3ccc(Cl)cc23)c1	–	–	1.34	–	–	–	–	–	–	0.315	–	–	–	–	–	–	–	–	–	–	–

— ChEMBL document CHEMBL1153955, “Indolylarylsulfones bearing natural and unnatural amino acids. Discovery of potent inhibitors of HIV-1 non-nucleoside wild type and resistant mutant strains reverse transcriptase and coxsackie B4 virus” (J Med Chem, 2009)
